Experimental data: ChEMBL document CHEMBL1212932, “Nocapyrones A-D, gamma-pyrones from a Nocardiopsis strain isolated from the marine sponge Halichondria panicea” (2010)
Activity calls are given as the source filed them. No cut-off for these calls is given here.

Columns and labels:
[1] = system: HepG2; assay: Cytotoxicity against human HepG2 cells at 50 uM; format: functional
In short: (§1)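 Cells were treated with compound at 50 µM. The read-out was metabolic activity, and the value is given as the percent reduction in metabolic activity.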

[2] = system: NIH3T3; assay: Cytotoxicity against mouse NIH/3T3 cells at 50 uM; format: functional; in short: as §1
[3] = system: Pseudomonas aeruginosa; assay: Antimicrobial activity against Pseudomonas aeruginosa DSM 50071; format: functional, organism-based
[4] = system: Staphylococcus epidermidis; assay: Antimicrobial activity against Staphylococcus epidermidis DSM 20044; format: functional, organism-based
[5] = system: Ralstonia solanacearum; assay: Antimicrobial activity against Ralstonia solanacearum DSM 9544; format: functional, organism-based
[6] = system: Pseudomonas syringae; assay: Antimicrobial activity against Pseudomonas syringae DSM 50252; format: functional, organism-based
[7] = target: Human immunodeficiency virus type 1 reverse transcriptase (Human immunodeficiency virus 1) (UniProt Q72547); assay: Inhibition of HIV1 reverse transcriptase by ELISA
[8] = target: Acetylcholinesterase (Homo sapiens) (UniProt P22303); assay: Inhibition of acetylcholinesterase by colorimetric assay
Acetylcholinesterase (Homo sapiens), sequence (P22303 whole entry): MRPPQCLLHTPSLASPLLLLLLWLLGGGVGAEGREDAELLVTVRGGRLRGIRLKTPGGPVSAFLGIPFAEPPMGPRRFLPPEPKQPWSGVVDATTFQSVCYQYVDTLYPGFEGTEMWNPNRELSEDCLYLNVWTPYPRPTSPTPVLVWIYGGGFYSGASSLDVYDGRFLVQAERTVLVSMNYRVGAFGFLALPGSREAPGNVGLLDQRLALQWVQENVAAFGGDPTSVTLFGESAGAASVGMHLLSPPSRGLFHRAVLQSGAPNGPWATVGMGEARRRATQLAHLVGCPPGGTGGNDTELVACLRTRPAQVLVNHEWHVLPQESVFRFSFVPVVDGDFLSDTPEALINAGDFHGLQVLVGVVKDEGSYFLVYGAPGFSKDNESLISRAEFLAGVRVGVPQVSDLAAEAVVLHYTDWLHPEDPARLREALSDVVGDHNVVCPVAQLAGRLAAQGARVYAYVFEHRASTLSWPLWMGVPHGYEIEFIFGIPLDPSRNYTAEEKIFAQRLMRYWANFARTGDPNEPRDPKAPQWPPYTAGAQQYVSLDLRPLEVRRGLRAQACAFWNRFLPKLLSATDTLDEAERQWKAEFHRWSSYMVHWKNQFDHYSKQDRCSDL

[9] = target: T1, Tyrosine-protein phosphatase non-receptor type 1 (Homo sapiens) (UniProt P18031); assay: Inhibition of protein tyrosine phosphatase 1b by colorimetric assay
T1 sequence (whole entry): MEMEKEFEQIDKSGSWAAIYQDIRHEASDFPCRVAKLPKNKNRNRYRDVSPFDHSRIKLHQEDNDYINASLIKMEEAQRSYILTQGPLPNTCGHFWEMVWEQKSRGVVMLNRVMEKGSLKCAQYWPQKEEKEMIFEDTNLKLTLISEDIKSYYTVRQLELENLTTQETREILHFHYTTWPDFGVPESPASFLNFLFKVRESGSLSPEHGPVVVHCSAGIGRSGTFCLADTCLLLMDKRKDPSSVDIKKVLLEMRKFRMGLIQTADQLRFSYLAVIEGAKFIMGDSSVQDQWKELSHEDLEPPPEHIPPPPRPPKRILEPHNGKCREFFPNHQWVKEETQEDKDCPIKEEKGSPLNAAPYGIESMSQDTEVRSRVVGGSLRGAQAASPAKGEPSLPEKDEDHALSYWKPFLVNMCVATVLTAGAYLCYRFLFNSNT

[10] = system: Escherichia coli; assay: Antimicrobial activity against Escherichia coli K-12 DSM 498; format: functional, organism-based
[11] = system: Pseudomonas fluorescens; assay: Antimicrobial activity against Pseudomonas fluorescens NCIMB 10586; format: functional, organism-based
[12] = system: Mammaliicoccus lentus; assay: Antimicrobial activity against Staphylococcus lentus DSM 6672; format: functional, organism-based
[13] = system: Erwinia amylovora; assay: Antimicrobial activity against Erwinia amylovora DSM 50901; format: functional, organism-based
[14] = system: Xanthomonas campestris; assay: Antimicrobial activity against Xanthomonas campestris DSM 2405; format: functional, organism-based
[15] = system: Bacillus subtilis; assay: Antimicrobial activity against Bacillus subtilis DSM 347; format: functional, organism-based
[16] = Inhibition of phosphodiesterase 4 by colorimetric assay
[17] = system: Cutibacterium acnes; assay: Antimicrobial activity against Propionibacterium acnes DSM 1897; format: functional, organism-based
[18] = system: Candida albicans; assay: Antimicrobial activity against Candida albicans DSM 6425; format: functional, organism-based
[19] = target: Glycogen synthase kinase-3 beta (Homo sapiens) (UniProt P49841); assay: Inhibition of GSK3-beta
Glycogen synthase kinase-3 beta (Homo sapiens), sequence (P49841 whole entry, looked up): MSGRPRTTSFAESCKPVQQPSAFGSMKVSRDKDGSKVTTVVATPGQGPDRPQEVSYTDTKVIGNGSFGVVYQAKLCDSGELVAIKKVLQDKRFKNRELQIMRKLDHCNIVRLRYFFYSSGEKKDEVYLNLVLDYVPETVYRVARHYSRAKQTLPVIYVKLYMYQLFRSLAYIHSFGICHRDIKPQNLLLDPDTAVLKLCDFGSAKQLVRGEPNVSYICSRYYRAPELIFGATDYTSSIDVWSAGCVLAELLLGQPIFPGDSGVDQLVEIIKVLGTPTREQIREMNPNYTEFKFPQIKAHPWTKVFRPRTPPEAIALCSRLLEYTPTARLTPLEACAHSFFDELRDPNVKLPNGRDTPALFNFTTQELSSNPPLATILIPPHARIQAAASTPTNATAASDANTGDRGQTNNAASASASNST

COc1ccc(/C=c2/[nH]c(=O)/c(=C/C(C)C)[nH]c2=O)cc1
Activity [1]: 44% | Activity [2]: 64%

COc1oc(CCCCC(C)C)c(C)c(=O)c1C
Activity [3]: inactive | Activity [4]: inactive | Activity [5]: inactive | Activity [6]: inactive | Activity [7]: inactive | Activity [8]: inactive | Activity [9]: inactive | Activity [10]: inactive | Activity [11]: inactive | Activity [12]: inactive | Activity [13]: inactive | Activity [14]: inactive | Activity [15]: inactive | Activity [16]: inactive | Activity [17]: inactive | Activity [18]: inactive | Activity [19]: inactive

COc1oc(CCCCC(C)(C)O)c(C)c(=O)c1C
Activity [3]: inactive | Activity [4]: inactive | Activity [5]: inactive | Activity [6]: inactive | Activity [7]: inactive | Activity [8]: inactive | Activity [9]: inactive | Activity [10]: inactive | Activity [11]: inactive | Activity [12]: inactive | Activity [13]: inactive | Activity [14]: inactive | Activity [15]: inactive | Activity [16]: inactive | Activity [17]: inactive | Activity [18]: inactive | Activity [19]: inactive
